Compound activity as filed in PubChem BioAssay.
In the library only some 4.1% were active in any assay of this set; here they are far more common.
hERG protect: hERG rescue from dofetilide block, primary screen, cell-based, CHO-hERG, FluxOR thallium flux, dofetilide IC70. dofetilide IC70 present. activation (rescue from dofetilide block), less the hit threshold, % at 10 µM. actives 0.51% (n = 310,000);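 active = activation above the mean of controls blocked by dofetilide plus 5 SD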;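 note: thallium influx through hERG after potassium depolarization seen as dye fluorescence rise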
Target sequence (Q12809 whole entry, looked up): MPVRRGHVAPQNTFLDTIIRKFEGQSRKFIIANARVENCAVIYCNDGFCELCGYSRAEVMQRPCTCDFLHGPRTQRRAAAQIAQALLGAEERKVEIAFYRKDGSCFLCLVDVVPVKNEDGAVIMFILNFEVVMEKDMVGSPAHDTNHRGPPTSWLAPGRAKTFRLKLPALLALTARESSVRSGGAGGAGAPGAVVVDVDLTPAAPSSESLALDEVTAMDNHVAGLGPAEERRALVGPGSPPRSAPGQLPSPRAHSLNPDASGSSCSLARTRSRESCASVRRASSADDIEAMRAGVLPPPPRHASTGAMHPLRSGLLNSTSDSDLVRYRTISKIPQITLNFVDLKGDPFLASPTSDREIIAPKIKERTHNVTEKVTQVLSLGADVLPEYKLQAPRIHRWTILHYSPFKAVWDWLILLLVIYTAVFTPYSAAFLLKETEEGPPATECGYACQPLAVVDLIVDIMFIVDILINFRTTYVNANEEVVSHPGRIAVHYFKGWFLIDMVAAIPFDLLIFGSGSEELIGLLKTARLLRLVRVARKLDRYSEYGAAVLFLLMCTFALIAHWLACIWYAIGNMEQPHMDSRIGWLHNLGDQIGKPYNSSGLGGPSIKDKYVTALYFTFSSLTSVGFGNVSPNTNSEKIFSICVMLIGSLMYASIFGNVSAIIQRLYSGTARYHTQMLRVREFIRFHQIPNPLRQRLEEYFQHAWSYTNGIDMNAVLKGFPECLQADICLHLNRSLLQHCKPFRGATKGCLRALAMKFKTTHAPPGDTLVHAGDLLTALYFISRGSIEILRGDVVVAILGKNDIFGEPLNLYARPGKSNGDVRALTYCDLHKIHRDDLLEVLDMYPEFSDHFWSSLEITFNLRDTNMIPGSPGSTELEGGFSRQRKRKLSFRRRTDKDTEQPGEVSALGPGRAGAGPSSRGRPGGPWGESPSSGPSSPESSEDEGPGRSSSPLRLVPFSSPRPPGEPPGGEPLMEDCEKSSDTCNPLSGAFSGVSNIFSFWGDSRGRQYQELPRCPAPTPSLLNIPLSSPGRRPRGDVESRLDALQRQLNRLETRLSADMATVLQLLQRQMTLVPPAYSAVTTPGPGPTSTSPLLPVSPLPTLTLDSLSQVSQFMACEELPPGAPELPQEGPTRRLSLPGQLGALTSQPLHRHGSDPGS
Cl transport mod: KCC2 cotransporter modulators, thallium flux, primary screen, cell-based, HEK293 KCC2, FluoZin-2 fluorescence, MLSMR. Solute carrier family 12 member 5 (Homo sapiens), Q9H2X9. KCC2 cells, thallium flux FluoZin-2 fluorescence. B-score of Tl+ flux slope (higher = more flux/activation; lower = inhibition) at 10 µM. actives 2.2% (n = 190,000);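 active = thallium flux slope and its plate-corrected score both differing from the plate sample mean at a set confidence after two filtering rounds, in either direction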;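 note: slope of fluorescence scaled to starting intensity during 10 to 20 s after thallium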
KCNK3 inh: human KCNK3 channel inhibitors, primary screen, CHO cells, FluxOR thallium flux, B-score | FluxOR fluorescence; active compounds read low | B-score at 10 µM | actives 0.84% (n = 340,000);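 active = B-score under library mean minus 4 SD, starting fluorescence ratio at most library mean plus 5 SD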;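 note: more negative B-score means stronger inhibition of thallium flux through KCNK3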
KCNQ1 inh: inhibitors of human KCNQ1 channel, primary screen, cell-based, thallium flux, high-throughput; Potassium voltage-gated channel subfamily KQT member 1 (Homo sapiens), P51787; CHO-K1 KCNQ1, FluxOR thallium flux fluorescence; active compounds read high; B-score at 10 µM; actives 1.3% (n = 310,000); AID 2642, 2010;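 active = compounds whose thallium flux B-score, printed positive for inhibition, exceeds three library SD while starting fluorescence stays within three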;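 note: channel opened by potassium depolarization with thallium stimulus after 20 min compound exposure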
KCNQ1 pot: potentiators or activators of KCNQ1 channel, primary screen, cell-based, thallium flux, high-throughput. Potassium voltage-gated channel subfamily KQT member 1 (Homo sapiens), P51787. CHO-K1 KCNQ1, thallium flux FluxOR fluorescence; active compounds read high. B-score at 10 µM. actives 0.35% (n = 310,000);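 active = fluorescence ratio B-score, a plate-corrected score, at least three library SD, with initial intensity B-score within 5 SD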
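System: Stable KCNQ1 CHO-K1 line | Incubation: 90 min dye loading and 20 min compound exposure, both at room temperature | Measure: Ratio B score | Medium: Assay buffer for compound exposure, DMSO matched across wells | Compound dosing: Single-concentration screen | Probe or stimulus: K+/Tl+ depolarizing stimulus | Measured by: Kinetic FluxOR fluorescence, 10 s baseline plus 110 s post-stimulus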
KCNK9 inh: KCNK9 potassium channel inhibitors, primary screen, HEK293 cells, thallium flux; B-score at 10 µM; Potassium channel subfamily K member 9 (Homo sapiens), Q9NPC2; actives 1.2% (n = 310,000); FluxOR thallium flux fluorescence; active compounds read low;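 active = ratio B-score over 3 SD below the library mean, with starting fluorescence within 5 SD of its mean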;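 note: negative B-score means less thallium flux so channel inhibition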
KCNQ1 inh valid: KCNQ1 potassium channel inhibitors, confirmation, cell-based, Tl flux, duplicate; shares compounds with KCNQ1 inh; KCNQ1 cell line, FluxOR thallium flux fluorescence; inhibition, % at 10 µM; actives 93% (n = 1,600); AID 588353, 2011;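 active = primary screen active, with duplicate mean exceeding buffer control mean plus 3 SD of buffer wells, cut at about 28% in these data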
CHO Tl flux: thallium flux effects in parental CHO cells, counter-screen for KCNQ1 inhibitor project, cell-based, Tl flux. shares compounds with KCNQ1 inh. parental CHO-K1, FluxOR thallium flux fluorescence ratio; active compounds read low; zero means no signal rise above baseline. fluorescence ratio (Tl flux) at 10 µM. actives 21% (n = 1,600);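 active = mean of duplicate thallium-flux fluorescence ratios in parental host cells more than 5 SD below the buffer control mean, cut at about 0.38 in these data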;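 note: ratio is peak minus minimum fluorescence divided by baseline fluorescence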
KCNQ1 ephys val: KCNQ1 channel inhibitors, confirmation, orthogonal assay, cell-based, automated electrophysiology; shares compounds with KCNQ1 inh; KCNQ1-CHO cells, automated patch clamp current; calls only at 10 µM; actives 20% (n = 490); AID 624120, 2012;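 active = KCNQ1 current drop exceeding 3 SD of negative control wells, seen in both duplicate runs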;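 note: steady state current during a 2 s step from -80 to +40 mV; negative values mean current inhibition and positive values mean potentiation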
KCNQ2 spec: KCNQ2 channel inhibition, selectivity assay for KCNQ1 inhibitor project, cell-based; shares compounds with KCNQ1 inh; KCNQ2 cells, FluxOR thallium flux fluorescence; inhibition, % at 10 µM; actives 71% (n = 1,600); AID 651746, 2012;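 active = mean percent inhibition of the KCNQ2 thallium signal more than 5 SD above the buffer-only control wells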;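 note: KCNQ2 expressed in CHO cells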
KCNQ1-KCNE1 inh: KCNQ1/KCNE1 channel inhibition, selectivity assay for KCNQ1 inhibitor project, CHO-K1 cells, thallium flux, FluxOR | shares compounds with KCNQ1 inh | FluxOR thallium flux fluorescence | inhibition, % at 10 µM | actives 77% (n = 1,600);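 active = mean percent inhibition of duplicate wells above the buffer-only control mean plus 3 SD of those controls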
KCNK9 inh conf: KCNK9 potassium channel inhibitors, confirmation, HEK293 cells, thallium flux, duplicate; shares compounds with KCNK9 inh; FluxOR thallium flux fluorescence; inhibition, % at 10 µM; actives 43% (n = 4,900); AID 492992, 2010;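 active = thallium signal inhibited by more than 5 SD of the compound-free buffer control wells, on both duplicate plates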
Kir21 sel: mouse Kir2.1 channel inhibition, confirmation, selectivity assay for KCNK9 modulator project, cell-based, HEK293, thallium flux; inhibition, % at 10 µM; shares compounds with KCNK9 inh; actives 4% (n = 4,900); Kir2.1 cells, FluxOR thallium flux fluorescence;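 active = thallium signal drop more than 5 SD beyond the mean of the no-compound control wells, seen in both duplicate plates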;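 note: signal is fluorescence rise after thallium addition divided by baseline fluorescence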
HEK293 Tl ctr: thallium flux in non-induced HEK293 cells, confirmation, counter-screen for KCNK9 inhibitor project, cell-based, second counter screen, non-induced KCNK9-HEK293 | shares compounds with KCNK9 inh | FluxOR thallium flux | inhibition, % at 10 µM | actives 40% (n = 4,900) | AID 492997, 2010;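 active = thallium signal drop beyond 5 SD of the untreated control mean, on both duplicate plates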
KCNK3 inh conf: retest of human KCNK3 channel inhibitors, confirmation, CHO cells, FluxOR thallium flux, triplicate. ratio percent of control, % at 10 µM. shares compounds with KCNK3 inh. AID 651638, 2012. actives 99% (n = 2,400). FluxOR fluorescence; 0% buffer, 100% carvedilol maximal block;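 active = ratio percent of control, averaged over triplicates, above buffer control mean plus 5 SD, cut at about 64% in these data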;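 note: ratio is the fluorescence rise from min to max over baseline after thallium stimulus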
KCNK3 noninduced: thallium flux inhibition in non-induced cells, primary screen, counter-screen for KCNK3 inhibitor project, cell-based, non-induced KCNK3 line, FluxOR thallium, triplicate; non-induced KCNK3 parental cells; active compounds read low; AID 651747, 2012; shares compounds with KCNK3 inh; thallium flux ratio (lower = more inhibition) at 10 µM; actives 40% (n = 2,400);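 active = thallium flux ratio, averaged over three wells, more than 5 SD below the buffer control mean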;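 note: host cells are CHO cells without KCNK3 induction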
A number is an active result.

For CCCN1CCc2c(sc(NC(=O)c3ccc(S(=O)(=O)N(C)c4ccccc4)cc3)c2C(=O)NC)C1 the results were hERG protect inactive, KCNK3 inh -8.99, KCNQ1 inh 15, KCNQ1 pot inactive, KCNK9 inh inactive, KCNQ1 inh valid 144.0, CHO Tl flux 0.281, KCNQ2 spec inactive, KCNQ1-KCNE1 inh active, KCNK3 inh conf 171.3 and KCNK3 noninduced 0.0547.
CN(C)S(=O)(=O)c1cccc(COC(=O)c2ccc(Cl)cc2O)c1 was read as hERG protect inactive, Cl transport mod inactive, KCNK3 inh -9.51, KCNQ1 inh 7, KCNQ1 pot inactive, KCNK9 inh -8.31, KCNQ1 inh valid 121.0, CHO Tl flux inactive, KCNQ1 ephys val inactive, KCNQ2 spec 96.3%, KCNQ1-KCNE1 inh 117.0%, KCNK9 inh conf 49.5%, Kir21 sel inactive, HEK293 Tl ctr 26.5%, KCNK3 inh conf 130.7 and KCNK3 noninduced inactive.
For COc1ccc2nc3c(cc2c1)c(NC(=O)c1cccs1)nn3CC(C)C the results were hERG protect inactive, Cl transport mod inactive, KCNK3 inh -9.84, KCNQ1 inh 6, KCNQ1 pot inactive, KCNK9 inh -8.96, KCNQ1 inh valid 143.5, CHO Tl flux 0.287, KCNQ2 spec 126.7%, KCNQ1-KCNE1 inh active, KCNK9 inh conf inactive, Kir21 sel inactive, HEK293 Tl ctr inactive, KCNK3 inh conf 93.7 and KCNK3 noninduced 0.148.
`C/C(=N\NC(=O)c1c(Cl)c(C)nn1C)c1cccc(NC(=O)C2CCCC2)c1` gave hERG protect inactive, KCNK3 inh inactive, KCNQ1 inh inactive, KCNQ1 pot inactive and KCNK9 inh inactive.
For COCC(CN1CCN(C2=NS(=O)(=O)c3ccccc32)CC1)OC(=O)c1ccc(OC)cc1 (stereo not drawn) the results were hERG protect inactive, KCNK3 inh inactive, KCNQ1 inh inactive, KCNQ1 pot inactive and KCNK9 inh inactive.
For CCOCCCN(C(=O)c1snc(C(N)=O)c1N)C(C(=O)NCCC(C)C)c1ccc(Cl)cc1 (stereo not drawn) the results were hERG protect inactive, KCNK3 inh inactive, KCNQ1 inh inactive, KCNQ1 pot inactive and KCNK9 inh inactive.
Cc1cc(-c2ccc(C(C)C)c(S(=O)(=O)N3CCOc4ccccc43)c2)on1 was read as hERG protect inactive, KCNK3 inh -11.5, KCNQ1 inh 7, KCNQ1 pot inactive, KCNK9 inh -6.66, KCNQ1 inh valid 96.0, CHO Tl flux inactive, KCNQ1 ephys val inactive, KCNQ2 spec 82.7%, KCNQ1-KCNE1 inh 107.0%, KCNK3 inh conf 110.7 and KCNK3 noninduced inactive.
For CCN(CC)S(=O)(=O)c1cc(C(=O)N2CCc3ccccc32)ccc1Cl the results were hERG protect inactive, Cl transport mod inactive, KCNK3 inh inactive, KCNQ1 inh inactive, KCNQ1 pot inactive, KCNK9 inh inactive, KCNK9 inh conf inactive, Kir21 sel inactive and HEK293 Tl ctr inactive.
Cc1ccc(NC(=O)c2ccc(NS(=O)(=O)c3ccc4[nH]c(=O)[nH]c4c3)cc2)nc1 was read as hERG protect inactive, KCNK3 inh inactive, KCNQ1 inh inactive, KCNQ1 pot inactive and KCNK9 inh inactive.
CN(Cc1ccccc1)S(=O)(=O)c1cccs1 was read as hERG protect inactive, Cl transport mod inactive, KCNK3 inh inactive, KCNQ1 inh inactive, KCNQ1 pot inactive and KCNK9 inh inactive.
CCn1c(=NC(=O)C2COc3ccccc3O2)sc2c(OC)ccc(OC)c21 (stereo not drawn) was read as hERG protect inactive, Cl transport mod inactive, KCNK3 inh -10.1, KCNQ1 inh 7, KCNQ1 pot inactive, KCNK9 inh -6.61, KCNQ1 inh valid 79.5, CHO Tl flux inactive, KCNQ2 spec 81.7%, KCNQ1-KCNE1 inh 125.5%, KCNK3 inh conf 112.0 and KCNK3 noninduced inactive.
`CNc1ccccc1C(C)(C)c1cc(-c2cccc(Br)c2)no1` gave hERG protect inactive, Cl transport mod inactive, KCNK3 inh -10.7, KCNQ1 inh 6, KCNQ1 pot inactive, KCNK9 inh inactive, KCNQ1 inh valid 121.5, CHO Tl flux inactive, KCNQ1 ephys val inactive, KCNQ2 spec 106.0%, KCNQ1-KCNE1 inh 117.0%, KCNK3 inh conf 121.0 and KCNK3 noninduced 0.15.
For COc1ccc(/C(C)=N/Nc2ccc(C(=O)O)cc2)c(OC)c1 the results were hERG protect inactive, Cl transport mod inactive, KCNK3 inh inactive, KCNQ1 inh inactive, KCNQ1 pot inactive and KCNK9 inh inactive.
